Test results reported in ChEMBL document CHEMBL1135812, “Carbonic anhydrase activators: design of high affinity isozymes I, II, and IV activators, incorporating tri-/tetrasubstituted-pyridinium-azole moieties” (2002).

What was measured:
[1] = target: T1, Carbonic anhydrase 4 (Bos taurus) (UniProt Q95323); test: Bovine Carbonic anhydrase IV activity using histamine as standard
T1 sequence (whole entry): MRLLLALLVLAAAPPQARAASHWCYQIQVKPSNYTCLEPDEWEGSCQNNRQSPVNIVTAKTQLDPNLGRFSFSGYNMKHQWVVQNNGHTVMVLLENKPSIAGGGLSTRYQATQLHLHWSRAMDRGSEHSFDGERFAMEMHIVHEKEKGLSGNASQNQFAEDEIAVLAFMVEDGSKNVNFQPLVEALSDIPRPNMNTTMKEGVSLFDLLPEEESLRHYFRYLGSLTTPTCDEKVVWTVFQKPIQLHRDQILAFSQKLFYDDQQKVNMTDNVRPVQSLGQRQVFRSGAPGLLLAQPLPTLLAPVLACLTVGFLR
Summary of the method: (§1)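 Esterase assay: initial rates of 4-nitrophenyl acetate hydrolysis read at 400 nm, pH 7.40, 25 °C, substrate 2×10^-2 to 1×10^-6 M. Enzymes were recombinant human CA I (25 nM) and CA II (7 nM) expressed in E. coli BL21(DE3), and CA IV (33 nM) isolated from bovine lung microsomes. Activator and enzyme were preincubated 15 min at room temperature. Non-enzymatic hydrolysis was subtracted. KA is the mean of at least three determinations.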

[2] = target: Carbonic anhydrase 2 (Homo sapiens) (UniProt P00918); test: […] of human Carbonic anhydrase II, using histamine as standard; summary of the method: as §1
[3] = target: Carbonic anhydrase 1 (Homo sapiens) (UniProt P00915); test: Activation of human Carbonic anhydrase I, using histamine as standard
[4] = organism: Homo sapiens; test: Ex vivo carbonic anhydrase activation was measured after 60 min of incubation of lysed human erythrocyte; type: functional; parameters: concentration or dose not given beside the values
Summary of the method: (§2)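 Washed fresh human erythrocytes (Tris pH 7.40, 5 mM) were lysed in distilled water, then the supernatant was incubated with 5 μM activator at 37 °C for 30 or 60 min. CA activity (hCA I + hCA II) was read by esterase assay with 4-nitrophenyl acetate. Activity without activator was set as 100%; values are mean of n = 3.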

[5] = organism: Homo sapiens; test: Ex vivo carbonic anhydrase activation was measured after 30 min of incubation of lysed human erythrocyte; type: functional; parameters: concentration or dose not given beside the values; summary of the method: as §2

Chain of Carbonic anhydrase 1 (Homo sapiens) (P00915 2-261 limits assumed): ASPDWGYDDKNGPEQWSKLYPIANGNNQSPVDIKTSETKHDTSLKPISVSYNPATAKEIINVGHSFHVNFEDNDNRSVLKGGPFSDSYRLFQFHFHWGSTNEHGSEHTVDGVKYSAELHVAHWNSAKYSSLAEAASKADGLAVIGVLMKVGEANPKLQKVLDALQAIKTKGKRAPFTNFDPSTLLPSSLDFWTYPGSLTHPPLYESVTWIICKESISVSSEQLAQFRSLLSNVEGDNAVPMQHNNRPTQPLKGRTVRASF

Row | Compound | KA [1] [µM] | KA [2] [µM] | KA [3] [µM] | CA activity [4] [%] | CA activity [5] [%]
1 | Cc1cc(-c2ccccc2)cc(-c2ccccc2)[n+]1-c1cc[nH]n1 | 1.85 | 96 | 0.64 | – | –
2 | CCc1cc(-c2ccccc2)cc(-c2ccccc2)[n+]1-c1cc[nH]n1 | 3.41 | 118 | 2.34 | – | –
3 | Cc1cc(C(C)C)[n+](-c2cc[nH]n2)c(C(C)C)c1 | 0.016 | 0.264 | 0.038 | – | –
4 | CC(C)c1cc(-c2ccccc2)cc(-c2ccccc2)[n+]1-c1ncc[nH]1 | 3.14 | 107 | 1.54 | – | –
5 | CCCCc1cc(-c2ccccc2)cc(-c2ccccc2)[n+]1-c1nn[n-]n1 | > 50 | > 150 | 10.5 | – | –
6 | c1ccc(-c2cc(-c3ccccc3)[n+](-c3ncc[nH]3)c(-c3ccccc3)c2)cc1 | > 50 | > 150 | 15 | – | –
7 | CC(C)c1cc(-c2ccccc2)cc(-c2ccccc2)[n+]1-c1cc[nH]n1 | 5.29 | 130 | 2.5 | – | –
8 | CCCCc1cc(-c2ccccc2)cc(-c2ccccc2)[n+]1-c1cc[nH]n1 | > 50 | > 150 | 5.64 | – | –
9 | Cc1cc(C)[n+](-c2ncc[nH]2)c(C)c1 | 0.021 | 0.347 | 0.036 | – | –
10 | Cc1cc(C)[n+](-c2cc[nH]n2)c(C)c1 | 0.045 | 0.48 | 0.052 | – | –
11 | CCCCc1cc(-c2ccccc2)cc(CCCC)[n+]1-c1cc[nH]n1 | 2.59 | 140 | 1.76 | – | –
12 | CCCc1cc(-c2ccccc2)cc(-c2ccccc2)[n+]1-c1nn[n-]n1 | 15.5 | > 150 | 4.21 | – | –
13 | CCc1cc(-c2ccccc2)cc(CC)[n+]1-c1ncc[nH]1 | 0.009 | 0.144 | 0.018 | – | –
14 | Cc1c2cc(c(C)[n+]1-c1cc[nH]n1)CCCCCCCCC2 | 0.033 | 0.412 | 0.037 | – | –
15 | CCc1cc(-c2ccccc2)cc(-c2ccccc2)[n+]1-c1ncc[nH]1 | 2.56 | 84 | 1.05 | – | –
16 | c1ccc(-c2cc(-c3ccccc3)[n+](-c3nn[n-]n3)c(-c3ccccc3)c2)cc1 | > 50 | > 150 | 41 | – | –
17 | Cc1cc(C(C)C)[n+](-c2ncc[nH]2)c(C(C)C)c1 | 0.008 | 0.13 | 0.024 | – | –
18 | Cc1c2cc(c(C)[n+]1C1=NCC=N1)CCCCCCCCC2 | 0.02 | 0.305 | 0.022 | – | –
19 | CCCc1cc(-c2ccccc2)cc(CCC)[n+]1-c1nn[n-]n1 | 1.55 | 136 | 2.12 | – | –
20 | CCCCc1cc(-c2ccccc2)cc(CCCC)[n+]1-c1nn[n-]n1 | 6.8 | 145 | 1.8 | – | –
21 | CC(C)c1cc(-c2ccccc2)cc(C(C)C)[n+]1-c1cc[nH]n1.[O-][Cl+3]([O-])([O-])[O-] | 0.008 | 0.155 | 0.021 | 234 | 189
22 | CCCc1cc(-c2ccccc2)cc(CCC)[n+]1-c1cc[nH]n1 | 1.2 | 75 | 1.35 | – | –

Row | Compound | KA [1] [µM] | KA [2] [µM] | KA [3] [µM] | CA activity [4] [%] | CA activity [5] [%]
23 | CC(C)c1cc(-c2ccccc2)cc(-c2ccccc2)[n+]1-c1nn[n-]n1 | 10.1 | 134 | 2.87 | – | –
24 | Cc1cc(-c2ccccc2)cc(C)[n+]1-c1ncc[nH]1.[O-][Cl+3]([O-])([O-])[O-] | 0.013 | 0.153 | 0.021 | 233 | 192
25 | CC(C)c1cc(-c2ccccc2)cc(C(C)C)[n+]1-c1ncc[nH]1.[O-][Cl+3]([O-])([O-])[O-] | 0.006 | 0.095 | 0.012 | 298 | 256
26 | Cc1cc(C)[n+](-c2ncc[nH]2)c(-c2ccccc2)c1 | 0.975 | 59 | 0.36 | – | –
27 | Cc1cc(-c2ccccc2)cc(-c2ccccc2)[n+]1-c1nn[n-]n1 | 5.24 | 108 | 1.1 | – | –
28 | Cc1cc(C)[n+](-c2cc[nH]n2)c(-c2ccccc2)c1 | 1.68 | 83 | 0.875 | – | –
29 | Cc1cc(-c2ccccc2)cc(C)[n+]1-c1nn[n-]n1 | 0.063 | 1.39 | 0.076 | – | –
30 | c1ccc(-c2cc(-c3ccccc3)[n+](-c3cc[nH]n3)c(-c3ccccc3)c2)cc1 | > 50 | > 150 | 32 | – | –
31 | CCCc1cc(-c2ccccc2)cc(-c2ccccc2)[n+]1-c1cc[nH]n1 | 8.23 | 135 | 2.78 | – | –
32 | Cc1cc(C)[n+](-c2cc[nH]n2)c(C)c1C | 0.038 | 0.457 | 0.049 | – | –
33 | NCCc1c[nH]cn1 [HISTAMINE] | 41 | 125 | 2.1 | 130 | 121
34 | Cc1cc(-c2ccccc2)cc(-c2ccccc2)[n+]1-c1ncc[nH]1 | 1.24 | 62 | 0.303 | – | –
35 | CCCCc1cc(-c2ccccc2)cc(CCCC)[n+]1-c1ncc[nH]1 | 1.89 | 86 | 0.651 | – | –
36 | CCc1cc(-c2ccccc2)cc(-c2ccccc2)[n+]1-c1nn[n-]n1 | 12.5 | 140 | 3.05 | – | –
37 | CCc1cc(-c2ccccc2)cc(CC)[n+]1-c1cc[nH]n1 | 0.015 | 0.306 | 0.027 | – | –
38 | CCc1cc(-c2ccccc2)cc(CC)[n+]1-c1nn[n-]n1 | 0.055 | 1.23 | 0.064 | – | –
39 | CC(C)c1cc(-c2ccccc2)cc(C(C)C)[n+]1-c1nn[n-]n1 | 0.012 | 1.15 | 0.05 | 212 | 173
40 | CCCc1cc(-c2ccccc2)cc(CCC)[n+]1-c1ncc[nH]1 | 0.62 | 48 | 0.247 | – | –
41 | CCCc1cc(-c2ccccc2)cc(-c2ccccc2)[n+]1-c1ncc[nH]1 | 5.76 | 130 | 1.9 | – | –
42 | Cc1cc(-c2ccccc2)cc(C)[n+]1-c1cc[nH]n1 | 0.017 | 0.359 | 0.035 | – | –
43 | CCCCc1cc(-c2ccccc2)cc(-c2ccccc2)[n+]1-c1ncc[nH]1 | 9.55 | 130 | 2.4 | – | –
